High-throughput results (PubChem)
Hits are enriched below; roughly 1.8% of the tested compounds scored in any of these assays.
697 NFkB inh = inhibitors of the PMA/ionomycin-induced NF-kB reporter in 697 B cells. 697 B-cell NF-kB luciferase reporter, 16 h. inhibition, % at 4 µM. 330,000 tested, 0.33% active. AID 435022; in the data active = inhibition above about 35%
NR2E3 ag-1 = agonists of human nuclear receptor NR2E3. GST-NR2E3/biotin-RetCOR TR-FRET, 1536-well. inhibition of corepressor binding, % at 4.78 µM. 320,000 tested, 0.12% active. AID 2300;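 active = percent inhibition above the cutoff of mean plus 3 SD of all tested compounds, set per screening campaign, cut at about 20% in these data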;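 also: 0% = DMSO wells and 100% = biotin wells as full block of FRET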
Target sequence (Q9Y5X4 whole entry, looked up): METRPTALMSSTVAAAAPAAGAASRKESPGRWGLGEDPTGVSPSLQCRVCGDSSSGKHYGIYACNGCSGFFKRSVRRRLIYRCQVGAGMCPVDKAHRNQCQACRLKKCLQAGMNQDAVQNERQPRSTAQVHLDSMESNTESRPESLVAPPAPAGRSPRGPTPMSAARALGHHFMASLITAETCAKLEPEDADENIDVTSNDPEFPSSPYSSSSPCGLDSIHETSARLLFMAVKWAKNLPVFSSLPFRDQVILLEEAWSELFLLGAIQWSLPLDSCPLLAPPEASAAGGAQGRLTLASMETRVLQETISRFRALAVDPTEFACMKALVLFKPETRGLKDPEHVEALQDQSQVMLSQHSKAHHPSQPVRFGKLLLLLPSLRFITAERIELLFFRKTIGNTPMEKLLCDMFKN
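Test system – NR2E3–RetCOR corepressor complex · Quantity – NR2E3 fusion 1.35 nM · Buffer or medium – Tris pH 7.5 · Incubation – Compound–protein incubation for 5 h at 4 °C · Technique – TR-FRET, Eu(K)-anti-GST donor, streptavidin-D2 acceptor, ex 340, em 617/671 nm · Evaluation – percent inhibition of 671/617 nm emission ratio versus biotin and DMSO controls · Plate – 1536-well format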
Jurkat NFkB inh = inhibitors of the PMA/ionomycin-induced NF-kB reporter in Jurkat cells | PMA/ionomycin-induced NF-kB luciferase reporter, luminescence | inhibition, % at 4 µM | 330,000 tested, 0.53% active | AID 435003; in the data active = inhibition above about 50%
GalR3 antagonist = human GalR3 antagonism; O60755; HEK293 GalR3-CNG cAMP membrane potential fluorescence; galR3 body fused to GalR1 C-terminus; inhibition, % at 3 µM; 360,000 tested, 0.44% active;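 active = inhibition above the screen-wide average plus 3 SD, cut at about 13% in these data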;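 also: forskolin and galanin both at EC90 stimulate the cells; cAMP rise reported by CNG channel membrane potential dye signal; 0% = forskolin plus galanin with DMSO and 100% = forskolin alone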
NR2E3 ag-2 = human photoreceptor-specific nuclear receptor agonism | CHO-S Gal4-NCOR/VP16-NR2E3 two-hybrid, luciferase | inhibition of corepressor binding, % at 3.98 µM | AID 602229 | Q9Y5X4 | 360,000 tested, 0.35% active;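 active = inhibition above the mean of all tested compounds plus 3 SD, cut at about 70% in these data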;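 also: 0% = DMSO with NR2E3 transfected cells and 100% = cells lacking NR2E3 construct; higher means lower luciferase signal from less NR2E3 corepressor binding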
Gli-Sufu block = antagonists of Gli-Sufu signaling | AID 588413 | 340,000 tested, 0.74% active | inhibition, % at 5 µM | Sufu-KO-LIGHT fibroblasts, Gli luciferase reporter luminescence;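 active = inhibition above about 55%, limit read from the data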;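 also: 0% = DMSO-treated cells and 100% = wells with medium but no cells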
Starred values were filed as active, the others as inactive; x = no result given.

SMILES	697 NFkB inh	NR2E3 ag-1	Jurkat NFkB inh	GalR3 antagonist	NR2E3 ag-2	Gli-Sufu block
COC(=O)c1nn(-c2ccc(-c3ccccc3)cc2)cc1O	-149	1	-84	-6	78*	10
COc1c(O)cc2c(c1O)[C@@H]1O[C@H](CO)[C@@H](O)[C@H](O)C1OC2=O (some centres not stated)	17	-1	-10	13*	-12	-1
C=C1C(=O)c2sccc2C(c2ccc(OC)c(OC)c2)C1COC(C)=O (configuration not stated)	x	x	x	28*	22	44
Cc1cc(Cl)ccc1OCC(=O)Nc1ccncc1	-5	4	14	55*	12	-35
O=C(NCc1ccccc1)C(c1ccco1)N1CCN(CCN2CCOCC2)CC1 (configuration not stated)	x	x	x	-5	x	x
O=S(=O)(NCCOc1ccccc1Cl)c1ccc2oc3ccccc3c2c1	23	-4	8	-3	41	2
Cc1c(N=Nc2c(-c3ccc([N+](=O)[O-])cc3)[nH]n(C(N)=S)c2=O)cccc1[N+](=O)[O-]	x	x	x	-1	-16	68*
Cc1ccc(NC(=O)OCCN(C)C(=O)Nc2ccc(C)cc2C)c(C)c1	x	x	x	-9	x	x
Cc1cc(C)n(-c2nc(NC(C)(C)C)nc(NC(C)(C)C)n2)n1	-15	-1	17	-5	105*	14
Cc1cc(/C=C\c2ccc3cc(N(C)C)ccc3[n+]2C)c(C)n1-c1ccccc1	4	5	14	x	100*	94*
COc1ccc(N(CC(C)C)S(=O)(=O)c2nnc(NC(=O)c3ccco3)s2)cc1	-123	2	-8	-1	-11	-13
CC(C)(C)S(=O)(=O)N1C[C@H]2CC(=O)C(CCO)=C2[C@@H]1CCO	x	x	x	-7	x	x
O=C(O)C1=CC(=C(c2ccc(O)c(C(=O)O)c2)c2ccc(O)c(C(=O)O)c2)C=CC1=O	x	30*	x	x	x	x
COC(=O)C1=C(C)N(Cc2ccc(Br)cc2)C(=S)NC1c1ccc(OC)cc1 (configuration not stated)	x	x	x	-9	x	x
COc1ccc(CN(C2CCCCC2C)S(=O)(=O)c2ccc(S(=O)(=O)N(C)C)cc2)cc1OC (configuration not stated)	9	1	7	-7	37	24
CCCc1ccc(Oc2c(-c3ccc(O)c(C)c3O)n[nH]c2C)cc1	-21	-2	1	4	15	-3
COc1cccc(C(NC(C)=O)c2ccc3cccnc3c2O)c1 (configuration not stated)	-21	4	46	-5	-12	69*
CCCCCCCCCCCCCCCC[N+](C)(C)CCl	x	x	x	3	11	58*
O=C(c1ccc2c(c1)C(=O)NC2=O)c1ccc2c(c1)C(=O)NC2=O	x	x	x	-8	x	x
O=C(O)CCC1c2cc3c4cc2OC2Oc5cc6c(cc51)C(CCC(=O)O)c1cc5c7cc1OC(O6)c1cc6cc(c1)Oc1cc(cc(C(=O)O)c1)Oc1cc8cc(c1)C(Oc1cc(c(cc1C5CCC(=O)O)C3CCC(=O)O)OC(O4)c1cc(cc(c1)Oc1cc(cc(C(=O)O)c1)O8)Oc1cc(cc(C(=O)O)c1)Oc1cc(cc2c1)Oc1cc(cc(C(=O)O)c1)O6)O7 (configuration not stated)	0	21*	14	x	x	x
O=C(Nc1nc(-c2ccccn2)cs1)c1ccco1	-12	3	3	0	-39	-7
CCCc1cc(=O)n2[nH]c(C)c(-c3ccccc3)c2n1	11	-2	0	-5	13	6
Cc1nnsc1C(=O)N/N=C/c1ccc2ccccc2c1O	-18	0	43	-1	-21	86*
Oc1c(N=Nc2ccccn2)ccc2ccccc12	-184	-2	47	-4	-11	82*
O=c1ccn2c(n1)OC1CC2OC1COC(c1ccccc1)(c1ccccc1)c1ccccc1 (configuration not stated)	x	x	x	-9	x	x
SMILES	697 NFkB inh	NR2E3 ag-1	Jurkat NFkB inh	GalR3 antagonist	NR2E3 ag-2	Gli-Sufu block
C(C#CCCCCCCCCC[n+]1ccccc1)#CCCCCCCCCC[n+]1ccccc1	x	1	x	x	58	87*
CN(C)C1=NC[C@H](Cc2ccccc2)N1CCc1cccc(F)c1	-3	-2	3	6	7	13
COc1ccc(C2CC(=O)C(c3ccc([N+](=O)[O-])cc3)=CN2Cc2ccccc2)cc1 (configuration not stated)	x	x	x	-9	x	x
CSCC[C@H](NC(=O)C1CCN(S(=O)(=O)c2ccccc2)CC1)C(=O)NC1CC1	-6	0	-3	3	-16	32
Nc1c(Cl)ncnc1N/N=C/c1ccccn1	x	0	x	0	x	77*
CC(C)(C)c1ccc(C(=O)Nc2ccc(N3CCOCC3)cc2)cc1	-84	-2	6	3	9	-3
C/C(=N\NC(=O)c1c[nH]c2ccccc12)c1ccccn1	-119	2	-52	-3	-17	-58
C=CCN=C1NC(c2ccccc2)C(C(=O)OC)=C(C)N1Cc1ccccc1C(F)(F)F (configuration not stated)	x	x	x	-4	x	x
COc1ccccc1CNc1nc(NCc2cccc(OC)c2OC)c2sccc2n1	x	x	x	-9	21	x
O=C(Nc1ccc(Oc2ccccc2)cc1)C1CCN(c2c3c(nc4ncnn24)CCC3)CC1	-16	2	16	-6	29	70*
COC(=O)c1cc2c(c3c4cc(OC)ccc4n(S(=O)(=O)c4ccc(C)cc4)c13)C(=O)N(Cc1ccccc1)C2	x	x	x	-6	x	x
CCOC(=O)CN1CCCc2nc(C)c(C)cc21	x	x	x	-2	x	x
O=C(Nc1ccc(NC(=O)c2cccnc2Cl)cc1)c1cccc(Cl)c1	-13	2	-17	-12	-30	-14
CCOC(=O)/C(=C\c1ccc(Cl)cc1)c1nc2sc(C)c(C)c2c(=O)[nH]1	-9	1	4	14*	13	-3
CC(=O)N(Cc1ccc(F)cc1)C1=C(NCc2ccccc2)C(=O)c2ccccc2C1=O	x	x	x	x	6	92*
OCC1OC(n2cnc3c(NCc4ccco4)ncnc32)C(O)C1O (configuration not stated)	x	x	x	86*	40	23
CCCCOCCCNC(=O)C[C@H]1C[C@@]2(C(=O)OC)C(=C[C@H](COCc3ccccc3)O[C@@H]2C)N(CCC2=CCCCC2)C1=O	x	x	x	-5	x	x
CCOC(=O)CSc1nc(N)c(C#N)c(-c2cccs2)c1C#N	-6	3	-1	-4	21	7
CCN1CCS/C1=C/C=C/C1=[N+](CC)CCS1	x	-9	x	x	19	82*
COc1ccc(C=NNC(=S)NN=Cc2ccc(OC)c(OC)c2)cc1OC	x	x	x	16*	-3	-39
CNc1cccnc1C=NNC(N)=S	x	x	x	2	40	84*
COc1ccc(C2/C=C\CN(C(=O)Nc3ccc(C(F)(F)F)cc3)CC(=O)N2Cc2ccc(F)cc2)cc1 (configuration not stated)	-4	-4	12	x	82*	9
COc1cc(OC)c2c(-c3cccc(-c4sccc4C(C)=O)c3)cc(=O)oc2c1	-9	x	x	-6	-38	67*
CCN(CC)c1ccc(N)cc1	-5	0	12	x	-61	61*
